From article PMC5761012 (Journal of Pharmaceutical Analysis, 2013)

What was measured:
[1] = tested on: human plasma proteins; test: Human plasma protein binding by equilibrium dialysis with UPLC-MS/MS; format: in vitro ADME; conditions: for Kd at 72 h: human, human plasma (equilibrium dialysis against phosphate buffer); for maximum binding ability β: modified Scatchard equation, extract 1.2 to 60 μg/mL, human plasma, Pt 71.28 g/L
In short: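 Blank human plasma was placed in 10 kDa dialysis bags (pre-soaked in pH 7.4 phosphate buffer) and dialysed at 4 °C for 72 h against buffer containing the aqueous plant extract (1.2–60 µg/mL). Inside-bag concentration gave total drug; outside gave free drug. Analysis was by UPLC–ESI-MS/MS after methanol/formic acid protein precipitation, with matrix-specific 1/x² weighted calibration. Parameters came from a modified Scatchard fit using Pt 71.28 g/L (Lowry) and plasma water 99.25%.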

[2] = Analyte stability in human plasma and phosphate buffer; format: in vitro ADME; conditions: for time stable at ambient temperature / reduction of the concentration after three freeze–thaw cycles: QC samples; for time stable at ambient temperature: human plasma and phosphate buffer, three concentration levels; for reduction of the concentration after three freeze–thaw cycles: −20 °C to room temperature; for time stable in auto-sampler conditions: processed QC samples, 15 °C
In short: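 Processed QC samples in human plasma and pH 7.4 phosphate buffer were tested at three concentration levels, three replicates each. Conditions were 6 h at ambient temperature, or three freeze (−20 °C)/thaw (room temperature) cycles followed by 24 h at 15 °C in the auto-sampler. Separately, samples were held 96 h at 4 °C. Mean UPLC–ESI-MS/MS concentrations were compared with freshly prepared QC samples.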

| Kd at 72 h [1] | maximum binding ability β [1] | time stable at ambient temperature [2] | reduction of the concentration after three freeze–thaw cycles [2] | time stable in auto-sampler conditions [2] | SMILES |
| --- | --- | --- | --- | --- | --- |
| 26.6 µM | 2.685 µmol/g | at least 6 h | < 10% | ≥ 24 h | O=c1cc(-c2ccc(O)c(O)c2)oc2c([C@@H]3O[C@H](CO)[C@@H](O)[C@H](O)[C@H]3O)c(O)cc(O)c12 [orientin] |
| 5.29 µM | 0.6420 µmol/g | at least 6 h | < 10% | ≥ 24 h | C[C@@H]1O[C@@H](Oc2c(-c3ccc(O)c(O)c3)oc3cc(O)cc(O)c3c2=O)[C@H](O)[C@H](O)[C@H]1O [quercitrin] |
| 19.7 µM | 1.650 µmol/g | at least 6 h | < 10% | ≥ 24 h | O=c1cc(-c2ccc(O)cc2)oc2c([C@@H]3O[C@H](CO)[C@@H](O)[C@H](O)[C@H]3O)c(O)cc(O)c12 [vitexin] |
